These results are taken from ChEMBL document CHEMBL4808215, “Discovery of Selective Small-Molecule Inhibitors for the ENL YEATS Domain” (J Med Chem, 2021).

For assay [1], the system named is MOLM-13. Kind of assay: Growth inhibition of human MOLM13 cells at 5 uM incubated for 3 days by CellTiter-Glo luminescent cell viability assay relative to control. In kind it is functional. Conditions: MOLM-13, 72 h, time 3 day, read-out: GI. A digest of the protocol: (§1)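 MOLM13 and MV4;11 were grown in RPMI-1640 + 10% FBS, U2OS in DMEM + 10% FBS. Treatment with DMSO or compound for 3 days. Viability read by CellTiter-Glo luminescence and expressed as % of DMSO-treated cells. Mean ± SEM, n = 3.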
On the technique in general: ATP-based viability assays read luminescence as a measure of living cells.

Assay [2] concerns MOLM-13. Briefly: Growth inhibition of human MOLM13 cells at 10 uM incubated for 3 days by CellTiter-Glo luminescent cell viability assay relative to control. In kind it is functional. Conditions: MOLM-13, 72 h, time 3 day, read-out: GI. A digest of the protocol: as §1
Assay [3] has as its target T1, Protein ENL (Homo sapiens) (UniProt Q03111).
T1 sequence (whole entry): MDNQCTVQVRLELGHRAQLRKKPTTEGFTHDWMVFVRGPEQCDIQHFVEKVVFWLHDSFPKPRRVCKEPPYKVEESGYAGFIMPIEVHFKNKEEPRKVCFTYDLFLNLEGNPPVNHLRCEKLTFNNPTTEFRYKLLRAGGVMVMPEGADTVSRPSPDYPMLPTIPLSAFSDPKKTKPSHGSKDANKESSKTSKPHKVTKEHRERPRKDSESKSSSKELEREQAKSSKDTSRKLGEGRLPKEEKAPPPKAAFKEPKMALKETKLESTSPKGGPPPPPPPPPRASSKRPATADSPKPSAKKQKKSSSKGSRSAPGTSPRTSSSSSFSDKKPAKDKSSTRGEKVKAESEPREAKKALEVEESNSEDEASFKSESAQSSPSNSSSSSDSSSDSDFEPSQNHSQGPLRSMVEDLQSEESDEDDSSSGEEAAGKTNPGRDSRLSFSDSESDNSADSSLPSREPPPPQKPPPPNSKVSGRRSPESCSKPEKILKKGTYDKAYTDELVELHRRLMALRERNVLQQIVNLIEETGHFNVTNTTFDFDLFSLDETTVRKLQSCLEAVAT
Briefly: Stabilization of ENL in human MV4-11 cells assessed as inhibition of high temperature-induced ENL protein degradation at 20 uM incubated for 5 hrs by cellular thermal shift assay. Format: cell-based. The procedure, abridged:
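Cells (MOLM13, MV4;11 or HeLa) were treated with 20 μM compound or DMSO for 5 h, washed with PBS and resuspended in PBS with protease inhibitors, about 3 million cells per aliquot. Aliquots were heated 3 min at the indicated temperatures, then held 2 min at room temperature. Lysis was by NP40/glycerol/DTT buffer and three freeze-thaw cycles, followed by a 13,000 rpm spin at 4 °C. Soluble ENL, GAS41 or AF9 in supernatants was measured by western blot with β-actin loading control.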

In assay [4] the target is T1, Protein ENL (Homo sapiens). Briefly: Inhibition of human His-ENL YEATS domain and biotinylated H3K9ac peptide interaction at 5 uM by AlphaScreen assay. (In Alpha technology, singlet oxygen from a donor bead excites a nearby acceptor bead.)
Assay [5] addresses YEATS domain-containing protein 4 (Homo sapiens, UniProt O95619). Kind of assay: Inhibition of human His-GAS41 YEATS domain and biotinylated H3K27ac peptide interaction by AlphaScreen assay. A digest of the protocol: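 His-tagged YEATS domains were expressed in E. coli Rosetta-2 (DE3) pLysS and purified on Ni-NTA. Partners were biotinylated peptide on streptavidin donor and Ni2+-chelate acceptor beads: AF9 30 nM with H3K9ac, GAS41 100 nM with H3K27ac, YEATS2 100 nM with H3K27cr. Peptides at 30 nM, buffer 50 mM HEPES pH 7.4, 100 mM NaCl, 0.1% BSA, 0.05% CHAPS. Thirteen-point 3-fold series from 54 μM to 0.1 nM, 4–6 replicates, signal normalised to no-compound control, four-parameter fit.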

The next assay addresses T2, Protein AF-9 (Homo sapiens, UniProt P42568).
T2 sequence (P42568 whole entry): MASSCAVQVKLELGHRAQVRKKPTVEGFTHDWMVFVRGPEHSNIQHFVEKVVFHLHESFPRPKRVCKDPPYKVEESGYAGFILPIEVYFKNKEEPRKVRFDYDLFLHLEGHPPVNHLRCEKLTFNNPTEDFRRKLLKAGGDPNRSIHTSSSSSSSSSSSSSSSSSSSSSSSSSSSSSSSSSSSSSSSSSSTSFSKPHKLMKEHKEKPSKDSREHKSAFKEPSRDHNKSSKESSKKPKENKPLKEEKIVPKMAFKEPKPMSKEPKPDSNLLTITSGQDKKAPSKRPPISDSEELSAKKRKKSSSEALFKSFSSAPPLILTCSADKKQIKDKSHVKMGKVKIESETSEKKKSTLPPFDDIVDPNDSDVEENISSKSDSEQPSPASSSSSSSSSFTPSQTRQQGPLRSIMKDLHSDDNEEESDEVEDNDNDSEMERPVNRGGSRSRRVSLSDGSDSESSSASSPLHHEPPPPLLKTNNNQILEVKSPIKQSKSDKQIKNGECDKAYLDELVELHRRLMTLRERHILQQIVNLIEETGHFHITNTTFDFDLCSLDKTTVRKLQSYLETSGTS
Briefly: Inhibition of human His-AF9 YEATS domain and biotinylated H3K9ac peptide interaction by AlphaScreen assay.

For assay [6], the system named is MOLM-13. Kind of assay: Growth inhibition of human MOLM13 cells incubated for 6 days in presence of JQ1 by CellTiter-Glo luminescent cell viability assay. Conditions: MOLM-13, 144 h.
The test system of the next assay is U2OS. Briefly: Growth inhibition of ENL-independent human U2OS cells at 50 uM incubated for 3 days by CellTiter-Glo luminescent cell viability assay relative to control. Format: functional, cell-based. Conditions: time 3.0 day. The procedure, abridged:
as §1

As a reminder, the IC50 is the point on the concentration scale where inhibition reaches its midpoint. Read a low IC50 as greater potency in that assay. As a reminder, the GI50 is the concentration that inhibits growth by half.

Structures are written as SMILES. The source made the active and inactive calls. The calls are words filed in the database; no cut-off is given here.

Sequence of YEATS domain-containing protein 4 (O95619 whole entry, the tested form may be a part): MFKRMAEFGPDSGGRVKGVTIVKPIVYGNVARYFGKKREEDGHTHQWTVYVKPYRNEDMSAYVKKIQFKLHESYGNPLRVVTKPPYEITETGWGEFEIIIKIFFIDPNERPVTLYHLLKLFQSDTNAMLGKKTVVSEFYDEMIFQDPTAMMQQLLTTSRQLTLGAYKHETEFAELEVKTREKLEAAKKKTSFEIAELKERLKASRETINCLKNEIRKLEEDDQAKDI

`CN(C)Cc1ccc(CNC(=O)c2ccc3nncn3c2)cc1`: the inhibition of growth at 5 µM in the assay with MOLM-13 [1] came to 40%. For the same molecule, the inhibition of growth at 10 µM in the assay on MOLM-13 [2] was 80%. Moreover, the outcome in assay [3] was Active. Besides, in assay [4], the inhibition result is “Active”. For the same molecule, the figures for the concentration for half-maximal inhibition (IC50) (in assay [5]; against Protein AF-9) were more than 54 µM and 4.93 µM, respectively. Further, the GI50 in the assay on MOLM-13 [6] turned out to be 1.34 µM. Further, the “growth inhibition (GI)” value in the assay with U2OS is “inactive”.
